According to PMC9293090 (Journal of Neurochemistry, 2021):

Columns and labels:
GCS [1] = target: T1, GCS (Homo sapiens, UniProt Q16739); assay: Affinity selection mass spectrometry; type: binding
T1 sequence (Q16739 1-394): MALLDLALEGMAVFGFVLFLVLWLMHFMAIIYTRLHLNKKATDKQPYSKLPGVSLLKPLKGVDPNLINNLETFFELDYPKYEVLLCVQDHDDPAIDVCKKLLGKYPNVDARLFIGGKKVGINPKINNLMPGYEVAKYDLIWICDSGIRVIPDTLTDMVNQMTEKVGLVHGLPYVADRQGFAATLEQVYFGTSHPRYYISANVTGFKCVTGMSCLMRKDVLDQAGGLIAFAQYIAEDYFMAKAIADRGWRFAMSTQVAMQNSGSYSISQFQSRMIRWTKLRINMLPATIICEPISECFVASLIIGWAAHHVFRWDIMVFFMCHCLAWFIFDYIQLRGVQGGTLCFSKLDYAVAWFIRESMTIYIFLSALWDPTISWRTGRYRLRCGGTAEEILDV
In short: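 Compound at various concentrations was incubated 60 min at 20-25°C with 10 μg/ml GCS-expressing microsomal protein in 20 mM Tris–HCl pH 7.5, 1 mM DTT, 0.01% Tween20, plus 200 μM UDP-glucose, 70 μM C8-ceramide, or neither. Bound and free compound were separated by […] through Sephadex G50-Fine. The eluent was denatured with 70% acetonitrile, and compound was quantified by LC/MS. Specific binding = counts with GCS minus counts without GCS.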

GlcCer = settings: ref Larsen et al., 2012; cited from earlier work
GCS [2] = target: T1, GCS; assay: Steady-state kinetic GCS competition experiment; type: biochemical; settings: for K m / V max: for UDP-glucose, fixed ceramide 7.4 μM; for inhibition mode of GCS against UDP-glucose: various UDP-glucose concentrations; for inhibition mode of GCS against ceramide: various ceramide concentrations
GlcSph = settings: clinical trial, therapeutic dose; ref Mistry et al., 2017; cited from earlier work
[3] = presence of UDP-glucose (200 μM)

SMILES: CCCCCCCC(=O)N[C@H](CN1CCCC1)[C@H](O)c1ccc2c(c1)OCCO2 [Eliglustat]
- binding to GCS by AS-MS (GCS [1]; absence of UDP-glucose): not detected
- binding to GCS by AS-MS (GCS [1]; [3]): bind GCS
- effect on the GlcCer level in the brain (GlcCer): no significant effect
- K m (GCS [2]): 2.37 ± 0.11 µM
- V max (GCS [2]): 37.60 ± 0.45 µmol/min
- inhibition mode of GCS against UDP-glucose (GCS [2]): uncompetitive
- inhibition mode of GCS against ceramide (GCS [2]): noncompetitive
- reduction of GlcSph concentration in the plasma (GlcSph): 40%

SMILES: CC(C)(NC(=O)O[C@@H]1CN2CCC1CC2)c1csc(-c2ccc(F)cc2)n1 [Venglustat]
- binding to GCS by AS-MS (GCS [1]; absence of UDP-glucose): not detected
- binding to GCS by AS-MS (GCS [1]; [3]): bind GCS
- K m (GCS [2]): 2.53 ± 0.09 µM
- V max (GCS [2]): 38.58 ± 0.32 µmol/min
- inhibition mode of GCS against UDP-glucose (GCS [2]): uncompetitive
- inhibition mode of GCS against ceramide (GCS [2]): noncompetitive
